Assays:
Rattus norvegicus [1] = test: Assessment of antihypertensive activity at 100 mg/kg administered perorally by measuring the heart rate in rats; format: functional; conditions: route oral
Rattus norvegicus [2] = species on record: Rattus norvegicus; format: functional, Artery; conditions: dose 100 mg/kg; route oral
Rattus norvegicus [3] = test: The antihypertensive activity was assessed by measuring the mean arterial blood pressure in rats when administered at 30 mg/kg; format: functional
Summary of the method: (§1)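 16-week-old male SH rats (Okamoto) were dosed by oral gavage in 3% starch in normal saline (2 mL/kg), plus an oral saline load of 25 mL/kg. They were redosed at 24 h without the saline load. MABP and HR were taken by direct femoral arterial puncture under local anesthesia 4 h after the second dose. HR was rounded to 10 bpm.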

Rattus norvegicus [4] = test: The antihypertensive activity was assessed by measuring the mean arterial blood pressure in rats when administered at 50 mg/kg; format: functional; summary of the method: as §1
Rattus norvegicus [5] = test: The antihypertensive activity was assessed by measuring the heart rate in rats when administered at 30 mg/kg; format: functional; summary of the method: as §1
Rattus norvegicus [6] = test: The antihypertensive activity was assessed by measuring the heart rate in rats when administered at 50 mg/kg; format: functional; summary of the method: as §1
Rattus norvegicus [7] = test: The antihypertensive activity was assessed by measuring the mean arterial blood pressure in rats when administered at 10 mg/kg; format: functional; summary of the method: as §1
Rattus norvegicus [8] = test: The antihypertensive activity was assessed by measuring the heart rate in rats when administered at 10 mg/kg; format: functional; summary of the method: as §1
Rattus norvegicus [9] = test: The antihypertensive activity at 100 mg/kg administered perorally was assessed by measuring the mean arterial blood pressure (MABP) in rats; format: functional; conditions: route oral
Summary of the method: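 Male SH rats (Okamoto, 16 weeks old) got 100 mg/kg by oral gavage in 3% starch in normal saline (2 mL/kg), then an oral 25 mL/kg saline load. They were redosed at 24 h without the load. MABP and HR were taken by direct femoral arterial puncture under local anesthesia 4 h after the second dose, in one to three rats per compound. Active: one rat reduced to 116 mmHg, or a two-rat average reduced to 122 mmHg.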

Compound	HR (Rattus norvegicus [1])	MABP (Rattus norvegicus [2])	also measured
N#Cc1ccc(CN2CCN(c3nc(N)n[nH]3)CC2)cc1	420 beats min-1	127 mmHg	–
Nc1n[nH]c(N2CCN(Cc3ccco3)CC2)n1	410 beats min-1	114 mmHg	MABP (Rattus norvegicus [3]): 115 mmHg; MABP (Rattus norvegicus [4]): 102 mmHg; HR (Rattus norvegicus [5]): 440 beats min-1; HR (Rattus norvegicus [6]): 370 beats min-1; MABP (Rattus norvegicus [7]): 153 mmHg; HR (Rattus norvegicus [8]): 440 beats min-1
CN(C)c1ccc(CN2CCN(c3n[nH]c(N)n3)CC2)cc1Br	320 beats min-1	116 mmHg	–
CN(C)c1ccc(CN2CCN(c3n[nH]c(N)n3)CC2)cc1	380 beats min-1	111 mmHg	MABP (Rattus norvegicus [4]): 129 mmHg; HR (Rattus norvegicus [6]): 440 beats min-1
Nc1n[nH]c(N2CCN(C(c3ccccc3)c3ccc(Cl)cc3)CC2)n1 (stereo unspecified)	350 beats min-1	115 mmHg	–
Nc1n[nH]c(N2CCN(Cc3ccncc3)CC2)n1	380 beats min-1	142 mmHg	–
COc1ccccc1N1CCN(c2n[nH]c(N)n2)CC1	440 beats min-1	157 mmHg	–
Nc1n[nH]c(N2CCN(CC3CCCCC3)CC2)n1	420 beats min-1	123 mmHg	–
CN(C)CCCN1CCN(c2n[nH]c(N)n2)CC1	420 beats min-1	140 mmHg	–
Nc1n[nH]c(N2CCN(CC3CC3)CC2)n1	390 beats min-1	104 mmHg	–
Cc1cc(C)c(CN2CCN(c3n[nH]c(N)n3)CC2)c(C)c1	430 beats min-1	137 mmHg	–
Cc1ccc(C)c(CN2CCN(c3n[nH]c(N)n3)CC2)c1	400 beats min-1	139 mmHg	–
COc1ccc(CN2CCN(c3n[nH]c(N)n3)CC2)c(OC)c1OC	420 beats min-1	147 mmHg	–
Nc1n[nH]c(N2CCN(CC3CCCC3)CC2)n1	–	114 mmHg	MABP (Rattus norvegicus [4]): 117 mmHg; HR (Rattus norvegicus [6]): 440 beats min-1
Nc1n[nH]c(N2CCN(c3ccccn3)CC2)n1	430 beats min-1	133 mmHg	–
CC(c1ccccc1)N1CCN(c2n[nH]c(N)n2)CC1 (stereo unspecified)	370 beats min-1	136 mmHg	–
Nc1n[nH]c(N2CCN(Cc3c(Cl)cccc3Cl)CC2)n1	400 beats min-1	140 mmHg	–
Nc1n[nH]c(N2CCN(CCc3ccccc3)CC2)n1	330 beats min-1	77 mmHg	MABP (Rattus norvegicus [7]): 142 mmHg; HR (Rattus norvegicus [8]): 440 beats min-1
Nc1n[nH]c(N2CCN(c3ccc(F)cc3)CC2)n1	420 beats min-1	151 mmHg	–
Nc1n[nH]c(N2CCN(Cc3cccc(C(F)(F)F)c3)CC2)n1	390 beats min-1	129 mmHg	–
Nc1n[nH]c(N2CCN(CCCc3ccccc3)CC2)n1	380 beats min-1	93 mmHg	MABP (Rattus norvegicus [4]): 95 mmHg; HR (Rattus norvegicus [6]): 520 beats min-1
CCCCc1ccc(CN2CCN(c3n[nH]c(N)n3)CC2)cc1	360 beats min-1	136 mmHg	–
Nc1n[nH]c(N2CCN(C(=O)c3ccc(-c4ccccc4)cc3)CC2)n1	400 beats min-1	138 mmHg	–
Nc1n[nH]c(N2CCN(C/C=C/c3ccccc3)CC2)n1	430 beats min-1	101 mmHg	–
Nc1n[nH]c(N2CCN(Cc3ccc4ccccc4n3)CC2)n1	440 beats min-1	121 mmHg	–

Compound	HR (Rattus norvegicus [1])	MABP (Rattus norvegicus [2])	also measured
CN(C)c1ccc(CN2CCN(c3n[nH]c(N)n3)CC2)c(Cl)c1	400 beats min-1	120 mmHg	–
CC(=O)N1CCN(c2n[nH]c(N)n2)CC1	440 beats min-1	142 mmHg	–
Nc1n[nH]c(N2CCN(Cc3ccccc3)CC2)n1	360 beats min-1	102 mmHg	MABP (Rattus norvegicus [7]): 118 mmHg; HR (Rattus norvegicus [8]): 400 beats min-1
Nc1n[nH]c(N2CCN(c3ccccc3)CC2)n1	340 beats min-1	128 mmHg	–
Cc1ccc(CN2CCN(c3n[nH]c(N)n3)CC2)cc1	340 beats min-1	112 mmHg	MABP (Rattus norvegicus [4]): 70 mmHg; HR (Rattus norvegicus [6]): 350 beats min-1
Cc1ccccc1CN1CCN(c2n[nH]c(N)n2)CC1	410 beats min-1	131 mmHg	–
CC(C)(C)c1ccc(CN2CCN(c3n[nH]c(N)n3)CC2)cc1	350 beats min-1	130 mmHg	–
Nc1n[nH]c(N2CCN(C(=O)c3ccco3)CC2)n1	410 beats min-1	142 mmHg	–
Nc1n[nH]c(N2CCN(Cc3ccc(F)cc3)CC2)n1	360 beats min-1	97 mmHg	–
Nc1n[nH]c(N2CCN(Cc3ccccc3F)CC2)n1	350 beats min-1	97 mmHg	MABP (Rattus norvegicus [4]): 79 mmHg; HR (Rattus norvegicus [6]): 330 beats min-1
Nc1n[nH]c(N2CCN(Cc3ccc(Cl)c(Cl)c3)CC2)n1	330 beats min-1	95 mmHg	–
Cc1cccc(CN2CCN(c3n[nH]c(N)n3)CC2)c1	440 beats min-1	132 mmHg	–
CC(C)(C)c1ccc(C(=O)N2CCN(c3n[nH]c(N)n3)CC2)cc1	400 beats min-1	141 mmHg	–
Nc1n[nH]c(N2CCN(Cc3ccccc3[N+](=O)[O-])CC2)n1	430 beats min-1	135 mmHg	–
Nc1n[nH]c(N2CCN(CCCOc3ccccc3)CC2)n1	310 beats min-1	89 mmHg	–
CN1CCN(c2n[nH]c(N)n2)CC1	–	116 mmHg	MABP (Rattus norvegicus [4]): 133 mmHg; HR (Rattus norvegicus [6]): 440 beats min-1; HR (Rattus norvegicus [9]): 400 beats min-1
CC(C)C(=O)N1CCN(c2n[nH]c(N)n2)CC1	410 beats min-1	141 mmHg	–
Nc1ccc(CN2CCN(c3n[nH]c(N)n3)CC2)cc1	380 beats min-1	109 mmHg	–
Nc1n[nH]c(N2CCN(Cc3ccc(F)cc3Cl)CC2)n1	410 beats min-1	145 mmHg	–
C=CCN1CCN(c2nc(N)n[nH]2)CC1	360 beats min-1	96 mmHg	–
COc1cc(CN2CCN(c3n[nH]c(N)n3)CC2)cc(OC)c1OC	440 beats min-1	132 mmHg	–
Nc1n[nH]c(N2CCN(CCNCc3ccncc3)CC2)n1	440 beats min-1	144 mmHg	–
Br.Br.Nc1n[nH]c(N2CCNCC2)n1	410 beats min-1	92 mmHg	–
Cl.Cl.Nc1n[nH]c(N2CCN(Cc3cccc4ccccc34)CC2)n1	350 beats min-1	133 mmHg	–
Clc1cccc(Cl)c1NC1=NCCN1 [CLONIDINE]	180 beats min-1	102 mmHg	–

— ChEMBL document CHEMBL1124416, “5-(1-piperazinyl)-1H-1,2,4-triazol-3-amines as antihypertensive agents” (1989)
